ChEMBL document CHEMBL1149158, “Combination of paclitaxel and nitric oxide as a novel treatment for the reduction of restenosis” (J Med Chem, 2004)
pIC50: −log10 of the molar value.

Assays:
Oryctolagus cuniculus [1] = species on record: Oryctolagus cuniculus; test: In vitro antiplatelet aggregatory effect in rabbit platelet rich plasma (PRP); assay type: functional
Outline: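 Rabbit blood collected 10:1 into 3.8% trisodium citrate pH 6.5, spun 180g 15 min at 21 °C to give PRP. PRP preincubated 2 min at 37 °C with compound (500× ethanol stock), then aggregation induced with ADP (5–10 μM) and followed in an aggregometer; percent inhibition calculated relative to maximum aggregation amplitude.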

Oryctolagus cuniculus [2] = test: In vivo nitric oxide(NO) release was determined by the coated stent compound in rabbit iliac at 0 h; value expressed as mercury displaceable nitric oxide; assay type: functional
Homo sapiens = species on record: Homo sapiens; test: (§1) In vitro antiproliferative effect on cultured human coronary artery smooth muscle cells (hCASMC); assay type: functional
Outline: (§2)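 Human coronary artery smooth muscle cells seeded at 3×10^4 per well in SmGM2 growth medium; compound added from 1000× ethanol stock 3-4 h after seeding, ethanol vehicle controls, n = 4 per point. After 68-72 h cells trypsinized and viable (Trypan Blue negative) cells counted by hemacytometer; mean ± SD.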

Oryctolagus cuniculus [3] = test: In vivo nitric oxide(NO) release was determined by the coated stent compound in rabbit iliac at 6 hrs; value expressed as mercury displaceable nitric oxide; assay type: functional
Outline: (§3)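 Coated stent deployed in rabbit iliac artery, position confirmed by angiography; 6 h later animal euthanized with 120 mg/kg iv sodium pentobarbital, stent recovered from the artery and nitrosothiol/NO content measured by chemiluminescence; retained content expressed relative to original load.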

Oryctolagus cuniculus [4] = test: In vivo nitric oxide(NO) release was determined by the coated stent compound in rabbit iliac at 6 hrs; value expressed as percent remaining nitric oxide; assay type: functional; outline: as §3
[5] = Stent coated compound was evaluated for mercury displaceable NO after sterilization (Electron-Beam Radiation); assay type: functional
[6] = Stent coated compound was evaluated for mercury displaceable NO before sterilization (Electron-Beam Radiation); assay type: functional
Oryctolagus cuniculus [7] = species on record: Oryctolagus cuniculus; test: Compound was evaluated to determine the stenosis in Rabbit Iliac Arteries value expressed as difference from polymer coated stents; assay type: functional
Oryctolagus cuniculus [8] = species on record: Oryctolagus cuniculus; test: Compound was evaluated to determine the stenosis in Rabbit Iliac Arteries; assay type: functional
Oryctolagus cuniculus [9] = species on record: Oryctolagus cuniculus; test: Compound was evaluated to determine the stenosis in Rabbit Iliac Arteries value expressed as difference from bare stents; assay type: functional
Oryctolagus cuniculus [10] = species on record: Oryctolagus cuniculus; test: Compound was evaluated to determine the stenosis in Rabbit Iliac Arteries value expressed as net effect of NO over paclitaxel coated stents; assay type: functional
[11] = system: Coronary artery smooth muscle cell line; test: as §1; assay type: functional, cell-based; outline: as §2

SMILES	Activity (Oryctolagus cuniculus [2])	Activity (Oryctolagus cuniculus [3])	Activity (Oryctolagus cuniculus [4])	Activity [5]	Activity [6]	pIC50 [11]	also measured
CC(=O)O[C@H]1C(=O)[C@@]2(C)C([C@H](OC(=O)c3ccccc3)[C@]3(O)C[C@H](OC(=O)[C@H](O)[C@@H](NC(=O)c4ccccc4)c4ccccc4)C(C)=C1C3(C)C)[C@]1(OC(C)=O)CO[C@@H]1C[C@@H]2OC(=O)CC(C)(C)SN=O (some centres not stated) [listing 1 of 2 here]	369 nmol/stent	214 nM stent-1	65%	–	–	–	pIC50 (Oryctolagus cuniculus [1]): 5.00; pIC50 (Homo sapiens): ~7.70
CC(=O)O[C@H]1C(=O)[C@@]2(C)C([C@H](OC(=O)c3ccccc3)[C@]3(O)C[C@H](OC(=O)[C@H](O)[C@@H](NC(=O)c4ccccc4)c4ccccc4)C(C)=C1C3(C)C)[C@]1(OC(C)=O)CO[C@@H]1C[C@@H]2OC(=O)CC(C)(C)SN=O (some centres not stated) [listing 2 of 2 here]	–	–	–	316 nM stent-1	349 nM stent-1	–	–
CC(=O)O[C@H]1C(=O)[C@@]2(C)C([C@H](OC(=O)c3ccccc3)[C@]3(O)C[C@H](OC(=O)[C@H](O)[C@@H](NC(=O)c4ccccc4)c4ccccc4)C(C)=C1C3(C)C)[C@]1(OC(C)=O)CO[C@@H]1C[C@@H]2OC(=O)CC(C)(C)SN=O.CN(C)C(=O)CC1(SN=O)C2CC3CC(C2)CC1C3 (some centres not stated) [listing 1 of 2 here]	627 nmol/stent	209 nM stent-1	31%	–	–	–	Activity (Oryctolagus cuniculus [7]): -41%; Stenosis (Oryctolagus cuniculus [8]): 15%; Activity (Oryctolagus cuniculus [9]): -18%; Activity (Oryctolagus cuniculus [10]): -34%
CN(C)C(=O)CC1(SN=O)C2CC3CC(C2)CC1C3 (configuration not stated)	417 nmol/stent	18 nM stent-1	5%	440 nM stent-1	436 nM stent-1	4.82	–
CC(=O)O[C@H]1C(=O)[C@@]2(C)[C@H]([C@H](OC(=O)c3ccccc3)[C@]3(O)C[C@H](OC(=O)[C@H](O)[C@@H](NC(=O)c4ccccc4)c4ccccc4)C(C)=C1C3(C)C)[C@]1(OC(C)=O)CO[C@@H]1C[C@@H]2O [PACLITAXEL]	–	–	–	–	–	~9.00	Activity (Oryctolagus cuniculus [7]): -11%; Stenosis (Oryctolagus cuniculus [8]): 22.6%; Activity (Oryctolagus cuniculus [9]): 23%
CC(=O)O[C@H]1C(=O)[C@@]2(C)C([C@H](OC(=O)c3ccccc3)[C@]3(O)C[C@H](OC(=O)[C@H](O)[C@@H](NC(=O)c4ccccc4)c4ccccc4)C(C)=C1C3(C)C)[C@]1(OC(C)=O)CO[C@@H]1C[C@@H]2OC(=O)CC(C)(C)SN=O.CN(C)C(=O)CC1(SN=O)C2CC3CC(C2)CC1C3 (some centres not stated) [listing 2 of 2 here]	–	–	–	746 nM stent-1	733 nM stent-1	–	–
CC(=O)O[C@H]1C(=O)[C@@]2(C)C([C@H](OC(=O)c3ccccc3)[C@]3(O)C[C@H](OC(=O)[C@H](O)[C@@H](NC(=O)c4ccccc4)c4ccccc4)C(C)=C1C3(C)C)[C@]1(OC(C)=O)CO[C@@H]1C[C@@H]2OC(=O)CC(C)(C)S (some centres not stated)	–	–	–	–	–	7.70	–
